Experimental data from ChEMBL document CHEMBL1157691, “Synthesis and antiproliferative evaluations of certain 2-phenylvinylquinoline (2-styrylquinoline) and 2-furanylvinylquinoline derivatives” (Bioorg Med Chem, 2010).

Tests used:
NCI-H460 = test: Antiproliferative activity against human NCI-H460 cells assessed as cell survival at 4 ug/mL after 72 hrs by MTS assay relative to control; type: functional; settings: NCI-H460, 72 h, read-out: Survival
Method in brief: (§1)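 Log-phase cells seeded at 5000 cells/mL/well in 24-well format. They were then exposed to test agents at a single concentration of 4.0 μg/mL for 72 h. Growth and viability were read by MTS assay.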

SF-268 = test: Antiproliferative activity against human SF268 cells assessed as cell survival at 4 ug/mL after 72 hrs by MTS assay relative to control; type: functional; settings: SF-268, 72 h, read-out: Survival; method in brief: as §1
MCF7 [1] = test: Antiproliferative activity against human MCF7 cells assessed as cell survival at 4 ug/mL after 72 hrs by MTS assay relative to control; type: functional; settings: MCF7, 72 h, read-out: Survival; method in brief: as §1
[2] = Growth inhibition of human NCI60 cells; type: functional
LNCaP = test: Antiproliferative activity against human LNCAP cells after 48 hrs by ATPlite assay; type: functional, cell-based
PC-3 = test: Antiproliferative activity against human PC3 cells after 48 hrs by ATPlite assay; type: functional, cell-based; settings: PC-3, 48 h
MCF7 [3] = test: Antiproliferative activity against human MCF7 cells after 48 hrs by ATPlite assay; type: functional, cell-based; settings: MCF7, 48 h

| SMILES | viability at 4 µg/mL (NCI-H460) | viability at 4 µg/mL (SF-268) | viability at 4 µg/mL (MCF7 [1]) | GI50 [2] | IC50 (LNCaP) | IC50 (PC-3) | IC50 (MCF7 [3]) |
| --- | --- | --- | --- | --- | --- | --- | --- |
| Oc1cccc2ccc(/C=C/c3cccnc3)nc12 | 63% | 89% | 115% |  |  |  |  |
| Oc1cccc(/C=C/c2ccc3cccc(O)c3n2)c1O | 53% | 52% | 95% |  |  |  |  |
| COc1cccc2c1C(=O)c1c(O)c3c(c(O)c1C2=O)C[C@@](O)(C(C)=O)C[C@@H]3O[C@H]1C[C@H](N)[C@H](O)[C@H](C)O1 [DAUNORUBICIN] |  |  |  | 44 nM |  |  |  |
| CO/N=C(/C)c1ccc(Nc2cc(/C=C/c3ccccc3)nc3ccccc23)cc1 | 79% | 112% | 108% |  |  |  |  |
| CC(=O)c1ccc(Nc2cc(/C=C/c3ccccc3)nc3ccccc23)cc1 | 52% | 107% | 83% |  |  |  |  |
| CO/N=C(\C)c1ccc(Nc2cc(/C=C/c3ccc([N+](=O)[O-])o3)nc3ccccc23)cc1 | < 20% | < 20% | < 20% |  | 1040 nM | 520 nM | 400 nM |
| COc1cccc2c(Nc3ccc(/C(C)=N\O)cc3)cc(/C=C/c3ccccc3)nc12 | < 20% | 63% | 40% |  |  |  |  |
| Oc1cc(/C=C/c2ccccc2)nc2ccccc12 | 118% | 120% | 119% |  |  |  |  |
| COc1cccc2c(Cl)cc(/C=C/c3ccccc3)nc12 | 109% | 81% | 99% |  |  |  |  |
| COc1cccc2c(O)cc(/C=C/c3ccccc3)nc12 | 111% | 119% | 104% |  |  |  |  |
| C/C(=N\O)c1ccc(Nc2cc(/C=C/c3ccc([N+](=O)[O-])o3)nc3ccccc23)cc1 | < 20% | < 20% | < 20% |  | 950 nM | 190 nM | 250 nM |
| Oc1cccc2ccc(/C=C/c3ccc(F)cc3)nc12 | 66% | 82% | 103% |  |  |  |  |
| CC(=O)c1ccc(Nc2cc(/C=C/c3ccc([N+](=O)[O-])o3)nc3ccccc23)cc1 | < 20% | < 20% | < 20% |  | 4120 nM | 450 nM | 430 nM |
| Oc1cccc2ccc(/C=C/c3ccco3)nc12 | 70% | 76% | 110% |  |  |  |  |
| Oc1ccc(/C=C/c2ccc3cccc(O)c3n2)cc1 | 52% | 78% | 108% |  |  |  |  |
| CC(=O)c1ccc(Nc2c3ccccc3nc3occc23)cc1 |  |  |  | 25 nM |  |  |  |
| N#Cc1ccc(/C=C/c2ccc3cccc(O)c3n2)cc1 | 66% | 90% | 107% |  |  |  |  |
| CO/N=C(/C)c1ccc(Nc2cc(/C=C/c3ccccc3)nc3c(OC)cccc23)cc1 | 87% | 97% | 97% |  |  |  |  |
| Oc1cccc2ccc(/C=C/c3ccccc3)nc12 | 55% | 72% | 110% |  |  |  |  |
| COc1cc(NS(C)(=O)=O)ccc1Nc1c2ccccc2nc2ccccc12 [AMSACRINE] |  |  |  | 440 nM |  |  |  |
| COc1cccc2c(Nc3ccc(C(C)=O)cc3)cc(/C=C/c3ccccc3)nc12 | 75% | 114% | 95% |  |  |  |  |
| C/C(=N/O)c1ccc(Nc2cc(/C=C/c3ccccc3)nc3ccccc23)cc1 | 67% | 90% | 54% |  |  |  |  |
| Clc1cc(/C=C/c2ccccc2)nc2ccccc12 | 109% | 118% | 120% |  |  |  |  |
| O=[N+]([O-])c1ccc(/C=C/c2ccc3cccc(O)c3n2)cc1 | 52% | 77% | 89% |  |  |  |  |
